From ChEMBL document CHEMBL2029296 (J Med Chem, 2012)
Calls of active or inactive are those of the source. The calls are words filed in the database; no cut-off is given here.

Columns and labels:
Adenosine receptor A2b = molecular target: T1, Adenosine receptor A2b (Homo sapiens, UniProt P29275); assay: Antagonist activity at human A2B receptor expressed in CHO cells assessed as inhibition of NECA-mediated cAMP accumulation; format: functional, cell-based
T1 sequence (P29275 whole entry): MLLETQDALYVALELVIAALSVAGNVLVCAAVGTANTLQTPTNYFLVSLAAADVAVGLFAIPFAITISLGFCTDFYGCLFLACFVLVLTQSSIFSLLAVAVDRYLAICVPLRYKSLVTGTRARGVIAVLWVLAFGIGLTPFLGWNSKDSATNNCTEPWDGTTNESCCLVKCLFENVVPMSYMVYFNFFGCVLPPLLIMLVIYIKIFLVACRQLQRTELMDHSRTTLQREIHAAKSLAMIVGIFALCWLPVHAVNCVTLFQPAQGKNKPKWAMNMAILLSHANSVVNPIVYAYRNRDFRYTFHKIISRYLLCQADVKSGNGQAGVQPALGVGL
Method in brief: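 hA2B-expressing CHO cells, 48 h after plating, were preincubated 15 min at 37 °C in DMEM with ADA 1 U/mL and Ro20-1724 20 μM. Antagonist (1 nM–10 μM) was added for 15 min at 37 °C, then 100 nM NECA. Reaction stopped with 0.4 N HCl, lysate neutralized with 4 N KOH, and cAMP measured by competitive protein binding.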

[1] = molecular target: T2, Adenosine receptor A2b (Homo sapiens) (UniProt P29275); assay: Induction of A2B receptor-mediated cell viability of human Caco2 cells assessed as cell survival at 0.1 to 50 nM after 24 hrs by MTS assay; format: cell-based; details: Caco-2
T2 sequence (whole entry): T1 sequence (P29275 whole entry)
Method in brief: (§1)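 Caco-2 cells grown in DMEM with 10% FBS, 2 mM L-glutamine and penicillin/streptomycin at 37 °C, 5% CO2, seeded at 5000 cells/well. Next day, antagonist (0.1–50 nM) added, alone or 5 min before 100 nM NECA, for 24 h. Viability read by MTS formazan absorbance at 490 nm. Background subtracted, expressed as % untreated control, duplicate or triplicate, ≥3 experiments.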

Adenosine receptor A1 = molecular target: T3, Adenosine receptor A1 (Homo sapiens, UniProt P30542); assay: Displacement of [3H]DPCPX from human A1 adenosine receptor expressed in CHO cell membrane; format: cell membranes
T3 sequence (P30542 whole entry): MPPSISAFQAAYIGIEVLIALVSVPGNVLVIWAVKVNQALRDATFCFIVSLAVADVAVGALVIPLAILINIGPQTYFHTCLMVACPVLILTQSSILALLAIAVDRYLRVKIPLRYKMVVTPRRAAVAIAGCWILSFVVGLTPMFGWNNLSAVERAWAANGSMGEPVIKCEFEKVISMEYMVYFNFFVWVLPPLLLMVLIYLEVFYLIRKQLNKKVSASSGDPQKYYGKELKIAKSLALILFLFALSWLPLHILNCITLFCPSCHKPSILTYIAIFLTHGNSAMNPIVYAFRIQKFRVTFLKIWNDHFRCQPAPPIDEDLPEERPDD

Adenosine receptor A2a = Adenosine receptor A2a (Homo sapiens, UniProt P29274); assay: Displacement of [3H]NECA from human A2A adenosine receptor expressed in CHO cell membrane; format: cell membranes
Chain of Adenosine receptor A2a (P29274 whole entry): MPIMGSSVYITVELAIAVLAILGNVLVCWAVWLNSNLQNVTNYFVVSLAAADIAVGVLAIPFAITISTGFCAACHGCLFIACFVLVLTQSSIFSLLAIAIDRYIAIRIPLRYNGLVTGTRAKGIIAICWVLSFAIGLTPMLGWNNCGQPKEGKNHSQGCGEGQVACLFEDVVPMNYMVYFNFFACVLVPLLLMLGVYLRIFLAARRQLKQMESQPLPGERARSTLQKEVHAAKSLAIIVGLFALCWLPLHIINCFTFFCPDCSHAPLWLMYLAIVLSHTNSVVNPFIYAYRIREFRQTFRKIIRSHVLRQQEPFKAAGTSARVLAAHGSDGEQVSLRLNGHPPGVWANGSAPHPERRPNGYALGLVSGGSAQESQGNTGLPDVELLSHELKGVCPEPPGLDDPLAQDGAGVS

[2] = molecular target: T2, Adenosine receptor A2b (Homo sapiens); assay: Antagonist activity at A2B receptor in human Caco2 cells assessed as reversal of NECA-induced cell death at 0.1 to 50 nM after 24 hrs by MTS assay; format: functional, cell-based; details: Caco-2; method in brief: as §1
Adenosine receptor A3 = molecular target: T4, Adenosine receptor A3 (Homo sapiens, UniProt P0DMS8); assay: Displacement of [125I]AB-MECA from human A3 adenosine receptor expressed in CHO cell membrane; format: cell membranes
T4 sequence (P0DMS8 whole entry): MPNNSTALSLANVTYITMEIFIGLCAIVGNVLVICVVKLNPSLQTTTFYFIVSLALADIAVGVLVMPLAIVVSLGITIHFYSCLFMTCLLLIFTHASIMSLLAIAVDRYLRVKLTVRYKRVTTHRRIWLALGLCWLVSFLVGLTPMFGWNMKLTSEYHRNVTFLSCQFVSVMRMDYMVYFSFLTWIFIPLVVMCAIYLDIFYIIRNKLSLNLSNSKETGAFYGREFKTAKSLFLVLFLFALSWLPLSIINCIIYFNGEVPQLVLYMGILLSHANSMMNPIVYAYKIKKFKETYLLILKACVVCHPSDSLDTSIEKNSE

Row | Structure (SMILES) | IC50 (Adenosine receptor A2b) [nM] | Activity [1] | Ki (Adenosine receptor A1) [nM] | Ki (Adenosine receptor A2a) [nM] | inhibition [2] | Ki (Adenosine receptor A3) [nM]
1 | O=c1c(-c2ccccc2)nnc2n(-c3ccc(Cl)cc3)c3ccccc3n12 | 2.42 | inactive | 1360 | > 10000 | Active | > 1000
2 | O=c1c(-c2ccccc2)nnc2n(CCc3ccccc3)c3ccccc3n12 | 2.5 | inactive | > 10000 | > 10000 | Active | 328
3 | Cn1c2ccccc2n2c(=O)c(-c3ccco3)nnc12 | 20.4 |  | 211 | 2610 |  | > 1000
4 | O=c1c(-c2ccccc2)nnc2n(Cc3ccccc3)c3ccccc3n12 | 54.3 |  | 299 | > 10000 |  | > 1000
5 | Cn1c2ccccc2n2c(=O)c(-c3ccccc3)nnc12 | 58 |  | 62 | > 10000 |  | > 1000
6 | O=c1c(-c2ccco2)nnc2n(CCc3ccccc3)c3ccccc3n12 | 5.34 |  | > 10000 | 15.8 |  | > 1000
7 | O=c1c(-c2ccccc2)nnc2n(-c3ccccc3)c3ccc(Cl)cc3n12 | 3.1 | inactive | > 10000 | > 10000 | Active | > 1000
8 | O=c1c(-c2ccco2)nnc2n(-c3ccccc3)c3ccccc3n12 | 3200 |  | > 10000 | 3280 | Active | > 1000
9 | O=c1c(-c2ccco2)nnc2n(-c3ccccc3)c3ccc(Cl)cc3n12 | 7850 |  | > 10000 | > 10000 | Active | > 1000
10 | O=c1c(-c2ccccc2)nnc2n(-c3ccccc3)c3ccccc3n12 | 15 |  | 83 | > 10000 |  | > 1000
11 | O=c1c(-c2ccco2)nnc2n(-c3ccc(Cl)cc3)c3ccccc3n12 | 2.11 | inactive | > 10000 | 50.6 | Active | 702
12 | Oc1c(-c2ccccc2)nnc2nc3ccccc3n12 | 1.4 | inactive | 728 |  | Active | > 1000
13 | Oc1c(-c2ccco2)nnc2nc3ccccc3n12 | 15.3 |  | 25 |  |  | > 1000
14 | O=c1c(-c2ccco2)nnc2n(Cc3ccccc3)c3ccccc3n12 | 10 |  | > 10000 | 156 |  | > 1000
